# Source: ChEMBL document CHEMBL3046353, “Synthesis and fungicidal activity of some 5-membered heterocyclic derivatives containing benzimidazoles” (1993)
# The source made the active and inactive calls. No cut-off for these calls is given here.
# Legend:
# Helminthosporium = assay: Fungicidal activity against Helminthosporium oryzae at 500 ppm after 7 days by poisoned food technique; type: functional; conditions: 168 h, read-out: GI
# In short: (§1)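 Cultures kept on potato dextrose agar. Each compound, dissolved in acetone, was added to potato dextrose agar at a final 500 ppm (w/v) (poisoned food technique). A disc cut from the periphery of a seven-day-old culture was inoculated onto each set. Control sets held potato dextrose agar only. The read-out is percentage inhibition of fungal growth relative to control.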
# Convolvulaceae [1] = assay: Herbicidal activity against Convolvulaceae (morning glory family) under paddy conditions; type: functional, organism-based
# Echinochloa crus-galli [2] = assay: Pre-emergence herbicidal activity against Echinochloa crus-galli (barnyard grass); type: functional, organism-based
# Sagittaria latifolia [3] = assay: Pre-emergence herbicidal activity against Sagittaria latifolia (broadleaf arrowhead); type: functional, organism-based
# Rhizoctonia solani = assay: Fungicidal activity against Rhizoctonia solani at 500 ppm after 7 days by poisoned food technique; type: functional; conditions: 168 h, read-out: GI; in short: as §1
# Avena sativa [4] = assay: Pre-emergence herbicidal activity against Avena sativa; type: functional, organism-based
# Schoenoplectus acutus [5] = assay: Post-emergence herbicidal activity against Schoenoplectus acutus (hardstem bulrush); type: functional, organism-based
# Musca domestica = assay: Insecticidal activity against Musca domestica (house fly); type: functional, organism-based
# Abutilon theophrasti [6] = assay: Post-emergence herbicidal activity against Abutilon theophrasti (velvetleaf); type: functional, organism-based
# Abutilon theophrasti [7] = assay: Pre-emergence herbicidal activity against Abutilon theophrasti (velvetleaf); type: functional, organism-based
# Schoenoplectus acutus [8] = assay: Herbicidal activity against Schoenoplectus acutus (hardstem bulrush) under paddy conditions; type: functional, organism-based
# Sagittaria latifolia [9] = assay: Herbicidal activity against Sagittaria latifolia (broadleaf arrowhead) under paddy conditions; type: functional, organism-based
# Spodoptera litura = assay: Insecticidal activity against Spodoptera litura; type: functional, organism-based
# Oryza sativa [10] = assay: Pre-emergence herbicidal activity against Oryza sativa (rice); type: functional, organism-based
# Sagittaria latifolia [11] = assay: Post-emergence herbicidal activity against Sagittaria latifolia (broadleaf arrowhead); type: functional, organism-based
# Echinochloa crus-galli [12] = assay: Herbicidal activity against Echinochloa crus-galli (barnyard grass) under paddy conditions; type: functional, organism-based
# Oryza sativa [13] = assay: Herbicidal activity against Oryza sativa (rice) under paddy conditions; type: functional, organism-based
# Avena sativa [14] = assay: Post-emergence herbicidal activity against Avena sativa; type: functional, organism-based
# Oryza sativa [15] = assay: Post-emergence herbicidal activity against Oryza sativa (rice); type: functional, organism-based
# Schoenoplectus acutus [16] = assay: Pre-emergence herbicidal activity against Schoenoplectus acutus (hardstem bulrush); type: functional, organism-based
# Convolvulaceae [17] = assay: Pre-emergence herbicidal activity against Convolvulaceae (morning glory family); type: functional, organism-based
# Convolvulaceae [18] = assay: Post-emergence herbicidal activity against Convolvulaceae (morning glory family); type: functional, organism-based
# Echinochloa crus-galli [19] = assay: Post-emergence herbicidal activity against Echinochloa crus-galli (barnyard grass); type: functional, organism-based
# Avena sativa [20] = assay: Herbicidal activity against Avena sativa under paddy conditions; type: functional, organism-based
# Culex pipiens pallens = assay: Insecticidal activity against Culex pipiens pallens (mosquito) at 3 to 5 ppm; type: functional, organism-based
# Tetranychus cinnabarinus = assay: Insecticidal activity against Tetranychus cinnabarinus (carmine spider mite); type: functional, organism-based
Structure (SMILES),inhibition of growth at 500 ppm (Helminthosporium),Activity (Convolvulaceae [1]),Activity (Echinochloa crus-galli [2]),Activity (Sagittaria latifolia [3]),inhibition of growth at 500 ppm (Rhizoctonia solani),Activity (Avena sativa [4]),Activity (Schoenoplectus acutus [5]),Activity (Musca domestica),Activity (Abutilon theophrasti [6]),Activity (Abutilon theophrasti [7]),Activity (Schoenoplectus acutus [8]),Activity (Sagittaria latifolia [9]),Activity (Spodoptera litura),Activity (Oryza sativa [10]),Activity (Sagittaria latifolia [11]),Activity (Echinochloa crus-galli [12]),Activity (Oryza sativa [13]),Activity (Avena sativa [14]),Activity (Oryza sativa [15]),Activity (Schoenoplectus acutus [16]),further results
Nn1c(SCc2nc3ccccc3[nH]2)nnc1-c1ccncc1,30%,inactive,inactive,inactive,29.3%,inactive,inactive,inactive,inactive,inactive,inactive,inactive,inactive,inactive,inactive,inactive,inactive,inactive,inactive,inactive,Activity (Convolvulaceae [17]): inactive; Activity (Convolvulaceae [18]): inactive; Activity (Echinochloa crus-galli [19]): inactive; Activity (Avena sativa [20]): inactive; Activity (Culex pipiens pallens): Active; Activity (Tetranychus cinnabarinus): inactive
c1ccc2[nH]c(CSc3nnc(-c4ccncc4)o3)nc2c1,49.8%,inactive,inactive,inactive,32%,inactive,inactive,inactive,inactive,inactive,inactive,inactive,inactive,inactive,inactive,inactive,inactive,inactive,inactive,inactive,Activity (Convolvulaceae [17]): inactive; Activity (Convolvulaceae [18]): inactive; Activity (Echinochloa crus-galli [19]): inactive; Activity (Avena sativa [20]): inactive; Activity (Culex pipiens pallens): Active; Activity (Tetranychus cinnabarinus): inactive
Clc1cccc(-c2nnc(SCc3nc4ccccc4[nH]3)s2)c1,91.2%,inactive,inactive,inactive,89.5%,inactive,inactive,inactive,inactive,inactive,inactive,inactive,inactive,inactive,inactive,inactive,inactive,inactive,inactive,inactive,Activity (Convolvulaceae [17]): inactive; Activity (Convolvulaceae [18]): inactive; Activity (Echinochloa crus-galli [19]): inactive; Activity (Avena sativa [20]): inactive; Activity (Culex pipiens pallens): Active; Activity (Tetranychus cinnabarinus): inactive
Clc1cccc(-c2nnc(SCc3nc4ccccc4[nH]3)o2)c1,89.7%,inactive,inactive,inactive,69.4%,inactive,inactive,inactive,inactive,inactive,inactive,inactive,inactive,inactive,inactive,inactive,inactive,inactive,inactive,inactive,Activity (Convolvulaceae [17]): inactive; Activity (Convolvulaceae [18]): inactive; Activity (Echinochloa crus-galli [19]): inactive; Activity (Avena sativa [20]): inactive; Activity (Culex pipiens pallens): Active; Activity (Tetranychus cinnabarinus): inactive
Nn1c(SCc2nc3ccccc3[nH]2)nnc1-c1ccccc1Cl,52.3%,inactive,inactive,inactive,39.8%,inactive,inactive,inactive,inactive,inactive,inactive,inactive,inactive,inactive,inactive,inactive,inactive,inactive,inactive,inactive,Activity (Convolvulaceae [17]): inactive; Activity (Convolvulaceae [18]): inactive; Activity (Echinochloa crus-galli [19]): inactive; Activity (Avena sativa [20]): inactive; Activity (Culex pipiens pallens): Active; Activity (Tetranychus cinnabarinus): inactive
Cc1ccc2[nH]c(CSc3nnc(-c4ccccc4)o3)nc2c1,65.3%,inactive,inactive,inactive,61.3%,inactive,inactive,inactive,inactive,inactive,inactive,inactive,inactive,inactive,inactive,inactive,inactive,inactive,inactive,inactive,Activity (Convolvulaceae [17]): inactive; Activity (Convolvulaceae [18]): inactive; Activity (Echinochloa crus-galli [19]): inactive; Activity (Avena sativa [20]): inactive; Activity (Culex pipiens pallens): Active; Activity (Tetranychus cinnabarinus): inactive
Clc1ccc(-c2nnc(SCc3nc4ccccc4[nH]3)o2)cc1,39.7%,inactive,inactive,inactive,21.2%,inactive,inactive,inactive,inactive,inactive,inactive,inactive,inactive,inactive,inactive,inactive,inactive,inactive,inactive,inactive,Activity (Convolvulaceae [17]): inactive; Activity (Convolvulaceae [18]): inactive; Activity (Echinochloa crus-galli [19]): inactive; Activity (Avena sativa [20]): inactive; Activity (Culex pipiens pallens): Active; Activity (Tetranychus cinnabarinus): inactive
